Calls of active or inactive are those of the source. Unless noted, no stated cut-off is given here; in the data, active means inhibition above about 30%; inactive means the rest.
Tests used:
[1] = reducers of endogenous Her2 protein level, primary screen, SKBR3 breast tumor cells, AlphaScreen, ATP viability (AID 461;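 active means Her2 level under about 52% in both replicate screens, with viability over 70% of control, limit read from the data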;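 on Her2 level: lower value means less Her2 protein in the cells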;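 on viability: percent of carrier control wells set as 100% viability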); conditions: 18-24 h, measured here: SKBR3 viability, ATP luminescence, at 10 µM
[2] = target: Receptor tyrosine-protein kinase erbB-2 (Homo sapiens) (UniProt P04626); assay: as above; conditions: 18-24 h, at 10 µM, stronger effect = lower value
Receptor tyrosine-protein kinase erbB-2 (Homo sapiens), sequence (P04626 whole entry, looked up): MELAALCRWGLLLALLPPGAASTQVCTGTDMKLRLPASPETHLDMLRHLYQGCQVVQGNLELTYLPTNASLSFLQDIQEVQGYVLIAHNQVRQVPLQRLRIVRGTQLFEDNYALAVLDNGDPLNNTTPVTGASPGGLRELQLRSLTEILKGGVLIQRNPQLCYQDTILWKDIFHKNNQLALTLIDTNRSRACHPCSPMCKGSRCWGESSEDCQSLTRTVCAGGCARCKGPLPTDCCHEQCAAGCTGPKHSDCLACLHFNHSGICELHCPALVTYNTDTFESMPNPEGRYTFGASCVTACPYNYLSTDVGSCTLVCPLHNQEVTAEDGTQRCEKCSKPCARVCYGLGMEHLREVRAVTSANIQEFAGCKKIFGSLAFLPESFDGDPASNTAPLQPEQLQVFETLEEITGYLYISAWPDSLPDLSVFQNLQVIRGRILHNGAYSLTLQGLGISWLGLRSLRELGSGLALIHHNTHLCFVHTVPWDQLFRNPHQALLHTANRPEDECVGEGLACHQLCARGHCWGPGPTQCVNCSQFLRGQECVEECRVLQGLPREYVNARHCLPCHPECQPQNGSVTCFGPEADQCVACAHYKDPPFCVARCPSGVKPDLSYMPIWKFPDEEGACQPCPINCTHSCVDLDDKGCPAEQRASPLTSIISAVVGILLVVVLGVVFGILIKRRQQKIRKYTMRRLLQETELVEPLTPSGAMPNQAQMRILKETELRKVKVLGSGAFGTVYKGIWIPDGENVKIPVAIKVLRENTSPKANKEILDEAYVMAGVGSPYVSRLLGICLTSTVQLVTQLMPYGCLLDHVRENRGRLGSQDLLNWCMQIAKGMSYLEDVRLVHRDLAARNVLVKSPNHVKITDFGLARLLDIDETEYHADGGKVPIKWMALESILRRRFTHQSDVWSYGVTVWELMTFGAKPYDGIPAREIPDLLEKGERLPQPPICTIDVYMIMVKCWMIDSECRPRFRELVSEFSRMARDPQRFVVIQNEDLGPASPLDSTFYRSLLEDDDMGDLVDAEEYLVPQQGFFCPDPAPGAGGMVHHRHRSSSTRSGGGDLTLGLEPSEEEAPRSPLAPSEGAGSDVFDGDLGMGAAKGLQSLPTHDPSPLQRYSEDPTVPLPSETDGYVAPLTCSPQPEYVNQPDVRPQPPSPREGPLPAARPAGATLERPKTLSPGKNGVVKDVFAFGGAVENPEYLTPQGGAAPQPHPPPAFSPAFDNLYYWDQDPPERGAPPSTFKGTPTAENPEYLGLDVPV

[3] = SK-BR-3 cell growth inhibitors, pilot screen, 24 h, human (AID 572;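 active means viability at or below 10% of carrier control in both of two separate runs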;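 further: compound exposure lasted between 18 and 24 h rather than exactly 24 h; 100% = carrier-treated control wells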); conditions: SK-BR-3 viability, CellTiter-Glo luminescence, at 10 µM, stronger effect = lower value
[4] = HUVEC growth inhibition – cell-based, human, primary screen (AID 575;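 active means viability at or below 30% in both replicate assays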;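 further: 100% = median of untreated cell wells with 0.1% DMSO on each plate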); conditions: HUVEC proliferation, CellTiter-Glo luminescence, 72 h; at 10 µM; stronger effect = lower value
How it was run: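 Material: primary human umbilical vein endothelial cells / Schedule: 72 h exposure, 37 °C, 5% CO2, 30 min RT equilibration / Signal: ATP-based CellTiter-Glo luminescent read / Read-out basis: percent of median DMSO-control luminescence / Control set: 32 DMSO-only cell-control wells (high), 32 MePR drug-control wells (low) per plate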

[5] = growth inhibitors of H69AR lung tumor, primary screen, human, duplicate replicates (AID 580;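 active means viability at or under a set limit in both replicates, limit being median viability minus 3 SD, cut at about 48% in these data, passing the limit was not always enough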;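 further: 100% = mean luminescence of untreated wells and 0% = no signal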); conditions: H69AR lung tumor cells viability, ATP luminescence, 72 h; at 10 µM; stronger effect = lower value
[6] = reversal of MRP1-mediated doxorubicin resistance, pilot screen, H69AR cells, doxorubicin co-treatment (AID 601;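 active means viability loss from added drug above about 55%, and viability with drug at most 40%, in both replicates, limit read from the data, passing the limit was not always enough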); conditions: CellTiter-Glo, 72 h, at 10 µM; for differential viability (reversal): stronger effect = higher value
[7] = 384-well plate pilot, post-Golgi transport modulator project, inhibition of yeast transport mutant growth (AID 636; in the data active means inhibition above about 31%); conditions: absorbance 615 nm, about 18 h, stronger effect = higher value
[8] = growth suppression of yeast trafficking mutant, preliminary HTS, modulators of trafficking downstream of Golgi apparatus project, 1536-format plate, OD 615 nm (AID 637); conditions: yeast transport mutant growth, absorbance 615 nm, 18 h; stronger effect = higher value
[9] = H69AR cells + 2 uM doxorubicin, measured here: viability with 2 uM doxorubicin, stronger effect = lower value
[10] = H69AR cells, compound alone cytotoxicity

Row | Structure (SMILES) | viability [1] [%] | Her2 level [2] | viability [3] | viability [4] | viability [5] | differential viability (reversal) ([6]; H69AR cells + 2 uM doxorubicin) | viability [6, 9] [%] | viability [6, 10] [%] | inhibition [7] | inhibition [8]
1 | COc1ccc(-c2cc(N3CCCC3)n3ncnc3n2)cc1 | 86 | 94.5% (inactive) | 86% (inactive) | 78.7% (inactive) | 87.2% (inactive) | 11.9% (inactive) | 75.2 | 87.2 | -5.27% (inactive) | -2.46% (inactive)
2 | Cc1nnc2ccc(N3CCC4(CC3)OCCO4)nn12 | 101 | 89.5% (inactive) | 101% (inactive) | 100% (inactive) | 108% (inactive) | 11.1% (inactive) | 96.5 | 108 | -6.22% (inactive) | -3% (inactive)
3 | CN1CCN(c2ncnc3c2cnn3-c2ccc(Cl)cc2)CC1 | 109 | 94% (inactive) | 109% (inactive) | 53.6% (inactive) | 89.3% (inactive) | 1.02% (inactive) | 88.3 | 89.3 | -0.27% (inactive) | 2.5% (inactive)
4 | O=C(CSc1ncnc2ccccc12)N1CCN(c2ccccc2)CC1 | 102 | 92.5% (inactive) | 102% (inactive) | 94.1% (inactive) | 82.7% (inactive) | 4.57% (inactive) | 78.1 | 82.7 | -1.05% (inactive) | -8.73% (inactive)
5 | O=C(NCc1ccco1)c1c2c(nc3ccccc13)CCC2 | 108 | 80% (inactive) | 108% (inactive) | 82.4% (inactive) | 80.7% (inactive) | 3.16% (inactive) | 77.5 | 80.7 | -6.4% (inactive) | 3.23% (inactive)
6 | COc1ccc2cc(CN(CCO)C(=O)c3ccc(Br)cc3)c(=O)[nH]c2c1 | 98 | 81.5% (inactive) | 98% (inactive) | 90.2% (inactive) | 110% (inactive) | 19.2% (inactive) | 90.3 | 110 | -4.93% (inactive) | 5.41% (inactive)
7 | COc1ccccc1C(=O)Nc1nc2ccc(S(C)(=O)=O)cc2s1 | 89.5 | 78% (inactive) | 89.5% (inactive) | 93.5% (inactive) | 79.5% (inactive) | -6.1% (inactive) | 85.6 | 79.5 | 0.64% (inactive) | -1% (inactive)
8 | O=C(NC1CCCCCC1)C1CCCN(S(=O)(=O)c2cccs2)C1 (stereo not given) | 90 | 118% (inactive) | 90% (inactive) | 101% (inactive) | 105% (inactive) | 17.6% (inactive) | 87.8 | 105 | -0.92% (inactive) | -6.5% (inactive)
9 | CCCC(=O)Nc1ccccc1NC(=O)CN(C)S(=O)(=O)c1ccc(C)cc1 | 97 | 114% (inactive) | 97% (inactive) | 103% (inactive) | 98.9% (inactive) | 9.23% (inactive) | 89.6 | 98.9 | -4.8% (inactive) | -4.84% (inactive)
10 | CCOC(=O)c1sc2nc(SCC#N)n(CCCN3CCCC3=O)c(=O)c2c1C | 80.5 | 73% (inactive) | 80.5% (inactive) | 68% (inactive) | 75.8% (inactive) | -8.2% (inactive) | 84 | 75.8 | -5% (inactive) | -1.48% (inactive)
11 | COCCNC(=O)c1c(N)n(/N=C/c2cccs2)c2nc3ccccc3nc12 | 110 | 75.5% (inactive) | 110% (inactive) | 78.2% (inactive) | 74.7% (inactive) | 0.24% (inactive) | 74.4 | 74.7 | 0.66% (inactive) | 3.11% (inactive)
12 | CC(=O)NC1CC2CCCC(C1)N2CC(=O)Nc1ccccc1 (stereo not given) | 95.5 | 97% (inactive) | 95.5% (inactive) | 88.9% (inactive) | 96.7% (inactive) | 11.4% (inactive) | 85.2 | 96.7 | 0.13% (inactive) | -6.98% (inactive)
13 | CC(C)(C)c1ccc2c(c1)OCC(C(=O)O)O2 (stereo not given) | 99.5 | 106% (inactive) | 99.5% (inactive) | 99.3% (inactive) | 106% (inactive) | 9.5% (inactive) | 96.3 | 106 | 0.55% (inactive) | -3.65% (inactive)
14 | Cc1cc(C)c2oc(=O)cc(CN3CCOCC3)c2c1 | 102 | 97% (inactive) | 102% (inactive) | 87.3% (inactive) | 91.4% (inactive) | 3.58% (inactive) | 87.9 | 91.4 | -6.93% (inactive) | 2.26% (inactive)
15 | CCOC(=O)Cn1nnnc1CN(Cc1ccc(OC)cc1)Cc1cc2cc(C)cc(C)c2[nH]c1=O | 95 | 105% (inactive) | 95% (inactive) | 87.3% (inactive) | 89.4% (inactive) | 15.2% (inactive) | 74.2 | 89.4 | -1.32% (inactive) | -0.55% (inactive)
16 | CCOc1ccccc1C(=O)NCC(=O)OCC(=O)N1C(C)CCCC1C (stereo not given) | 98.5 | 89% (inactive) | 98.5% (inactive) | 102% (inactive) | 103% (inactive) | 9.78% (inactive) | 93.4 | 103 | -3.77% (inactive) | -3.02% (inactive)
17 | CCOC(=O)n1c(SCC(=O)N(CC)CC)nc2ccccc21 | 118 | 97.5% (inactive) | 118% (inactive) | 105% (inactive) | 101% (inactive) | 15.7% (inactive) | 85.7 | 101 | -3.51% (inactive) | 1.11% (inactive)
18 | CC(C)CCNC(=O)C(c1ccco1)N(CC1CCCO1)C(=O)Cn1nnc2ccccc21 (stereo not given) | 100 | 100% (inactive) | 100% (inactive) | 101% (inactive) | 94.4% (inactive) | 1.64% (inactive) | 92.8 | 94.4 | -0.67% (inactive) | -0.16% (inactive)
19 | CCN(CC)S(=O)(=O)c1ccc(C(=O)N2CCN=C2SCc2cccnc2)cc1 | 82.5 | 95.5% (inactive) | 82.5% (inactive) | 79.7% (inactive) | 84.5% (inactive) | -3.98% (inactive) | 88.5 | 84.5 | -3.38% (inactive) | -3.02% (inactive)
20 | CS(=O)(=O)N1CCc2cc(C(=O)N3CCCCC3)ccc21 | 89.5 | 89% (inactive) | 89.5% (inactive) | 99.8% (inactive) | 96.6% (inactive) | 8.06% (inactive) | 88.5 | 96.6 | -3.42% (inactive) | 1.75% (inactive)
21 | Cn1c(SCC(=O)c2ccc(-c3ccccc3)cc2)nnc1-c1ccco1 | 120 | 93.5% (inactive) | 120% (inactive) | 93.7% (inactive) | 88.1% (inactive) | -2.98% (inactive) | 91.1 | 88.1 | -5.6% (inactive) | 9.68% (inactive)
22 | COc1ccc(OC)c2[nH]c(=O)c(CCNC(=O)CC(C)C)cc12 | 111 | 104% (inactive) | 111% (inactive) | 106% (inactive) | 100% (inactive) | 4.93% (inactive) | 95.2 | 100 | -8.77% (inactive) | -4.44% (inactive)
23 | COC(=O)c1[nH]c2ccccc2c1NS(=O)(=O)c1ccc(OC)cc1OC | 88.5 | 82% (inactive) | 88.5% (inactive) | 96.8% (inactive) | 84% (inactive) | -15.4% (inactive) | 99.4 | 84 | -5.26% (inactive) | -3.82% (inactive)
24 | CNc1ccc(C(O)(C(F)(F)F)C(F)(F)F)cc1C(O)(C(F)(F)F)C(F)(F)F | 98 | 73% (inactive) | 98% (inactive) | 76.8% (inactive) | 80.7% (inactive) | -3.27% (inactive) | 84 | 80.7 | -5.33% (inactive) | 5.25% (inactive)
25 | Cc1nnc(SCC(=O)Nc2ccc3c(c2)OCCO3)n1CC1CCCO1 (stereo not given) | 102 | 88.5% (inactive) | 102% (inactive) | 91.8% (inactive) | 94% (inactive) | 3.46% (inactive) | 90.6 | 94 | -5.14% (inactive) | -3.33% (inactive)
26 | Cc1cc(C)n2nc(SCC(=O)N(C)c3ccccc3)nc2n1 | 89.5 | 87% (inactive) | 89.5% (inactive) | 94.8% (inactive) | 104% (inactive) | 1.41% (inactive) | 102 | 104 | -7.57% (inactive) | 6.39% (inactive)
27 | CCn1c(=O)cc(SCC(=O)Nc2ccc3c(c2)OCO3)c2ccccc21 | 97 | 88% (inactive) | 97% (inactive) | 64.1% (inactive) | 87.9% (inactive) | 3.51% (inactive) | 84.4 | 87.9 | -2.5% (inactive) | -10.5% (inactive)
28 | CCCCOC(=O)C1=C(C)Nc2ncnn2C1c1cccc(OC)c1OC (stereo not given) | 81.5 | 65.5% (inactive) | 81.5% (inactive) | 95% (inactive) | 88.5% (inactive) | 7.84% (inactive) | 80.7 | 88.5 | -5.13% (inactive) | -3.33% (inactive)
29 | CCN(CC)C(=O)c1ccc(NS(=O)(=O)c2ccccc2)cc1 | 89.5 | 130% (inactive) | 89.5% (inactive) | 111% (inactive) | 86.1% (inactive) | -1.12% (inactive) | 87.3 | 86.1 | -1.32% (inactive) | -3.44% (inactive)
